{
  "source": "paper PMC8915191",
  "about": "(Clinical cancer research : an official journal of the …, 2019)",
  "key": {"[1]": {"system": "peripheral blood mononuclear cells", "assay": "Autophagic vesicles in serial PBMC by quantitative electron microscopy", "type": "in vivo, human", "details": "after one week of everolimus alone; 11 patients", "procedure,_shortened": "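Cancer patients took everolimus 10 mg alone for one week, then HCQ 400 or 600 mg twice daily was added. Serial PBMC were collected before treatment, after one cycle and after two cycles (one week of everolimus alone; one month combined) in a limited number of patients (3 at 400 mg, 8 at 600 mg). PBMC were fixed for quantitative EM of autophagic vesicles.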"}, "[2]": {"system": "advanced clear cell renal carcinoma (ccRCC)", "details": "cited from earlier work"}, "[3]": {"system": "mTOR", "details": "cited from earlier work"}, "[4]": {"details": "no reference given; cited from earlier work"}, "[5]": {"system": "patients with advanced RCC", "details": "human, in vivo, po, 5 weeks"}, "[6]": {"assay": "HCQ population pharmacokinetics, whole blood concentrations by HPLC-MS/MS", "type": "in vivo, human", "procedure,_shortened": "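HCQ 400 or 600 mg twice daily was given with everolimus, with a draw at each visit plus intensive sampling in a few patients (pre-dose, 15 min, 30 min, 1, 2, 3, 4, 6 h). Heparinized whole blood was stored at −70 °C and spiked with d4-HCQ internal standard. It was acetonitrile/methanol-precipitated and run on LC-MS/MS (positive ESI, MRM 337.275→248.152) in duplicate. The curve was 1–7500 ng/mL (LLOQ 1.0 ng/mL). A 2-compartment first-order-absorption model was fitted.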"}, "[7]": {"details": "2-compartment population PK model, 27 patients, oral HCQ"}, "[8]": {"details": "1000 bootstrap runs, population PK model"}},
  "note": "Values joined by “and” are separate entries in the source; they are usually repeats but may differ in a detail not shown here. Equal values may be shown once.",
  "data": [
    {"smiles": "CO[C@H]1C[C@@H]2CC[C@@H](C)[C@@](O)(O2)C(=O)C(=O)N2CCCC[C@H]2C(=O)O[C@H]([C@H](C)C[C@@H]2CC[C@@H](OCCO)[C@H](OC)C2)CC(=O)[C@H](C)/C=C(\\C)[C@@H](O)[C@@H](OC)C(=O)[C@H](C)C[C@H](C)/C=C/C=C/C=C/1C", "note": "[everolimus, Everolimus]", "values": [
      {"measurement": "Drug-induced change in autophagic vesicles in PBMC", "setting": "[1]", "result": "no significant drug-induced changes"},
      {"measurement": "Hazard ratio for PFS, everolimus versus placebo", "setting": "[2]; 95% CI 0.22–0.40, p<0·0001", "result": 0.30},
      {"measurement": "Median PFS, everolimus alone, CHECKMATE 025", "setting": "[2]", "result": 4.6, "unit": "months"},
      {"measurement": "Median PFS, everolimus alone, METEOR", "setting": "[2]", "result": 3.8, "unit": "months"},
      {"measurement": "Response rate, everolimus single agent", "setting": "[2]", "result": 1, "unit": "%"},
      {"measurement": "Median PFS, everolimus alone, RECORD-1", "setting": "[2]; everolimus 10 mg daily after TKI progression", "result": "4.01 months and 4 months"}
    ]},
    {"smiles": "CO[C@H]1C[C@@H]2CC[C@@H](C)[C@@](O)(O2)C(=O)C(=O)N2CCCC[C@H]2C(=O)O[C@H]([C@H](C)C[C@@H]2CC[C@@H](OC(=O)C(C)(CO)CO)[C@H](OC)C2)CC(=O)[C@H](C)/C=C(\\C)[C@@H](O)[C@@H](OC)C(=O)[C@H](C)C[C@H](C)/C=C/C=C/C=C/1C", "note": "[temsirolimus]", "values": [
      {"measurement": "mTOR inhibition in PBMC", "setting": "[3]", "result": "sustained mTOR inhibition"}
    ]},
    {"smiles": "CCN(CCO)CCCC(C)Nc1ccnc2cc(Cl)ccc12", "note": "(stereo not drawn) [HCQ, Hydroxychloroquine]", "values": [
      {"measurement": "Plasma protein binding", "setting": "[4]", "result": "not extensively bound to plasma proteins"},
      {"measurement": "Recommended phase II dose (RP2D) of HCQ", "setting": "[5]", "result": 600, "unit": "mg"},
      {"measurement": "Cl/F, apparent oral clearance, Model estimate", "setting": "[6]; [7]", "result": 7.98, "unit": "L/h"},
      {"measurement": "Q, intercompartmental clearance, Model estimate", "setting": "[6]; [7]", "result": 14.98, "unit": "L/h"},
      {"measurement": "V2/F, apparent peripheral volume of distribution, Model estimate", "setting": "[6]; [7]", "result": 3604.83, "unit": "L"},
      {"measurement": "Ka, absorption rate constant, Model estimate", "setting": "[6]; 2-compartment population PK model, 163 blood samples from 27 patients, oral HCQ", "result": 0.93, "unit": "h"},
      {"measurement": "Cl/F, apparent oral clearance, Bootstrap Estimate", "setting": "[6]; [8]", "result": 8.00, "unit": "L/h"},
      {"measurement": "Ka, absorption rate constant, Bootstrap Estimate", "setting": "[6]; [8]", "result": 1.00, "unit": "h"},
      {"measurement": "Q, intercompartmental clearance, Bootstrap Estimate", "setting": "[6]; [8]", "result": 15.02, "unit": "L/h"},
      {"measurement": "V2/F, apparent peripheral volume of distribution, Bootstrap Estimate", "setting": "[6]; [8]", "result": 3598.91, "unit": "L"},
      {"measurement": "Vd/F", "setting": "[6]; human, whole blood, po", "result": 600, "unit": "L"}
    ]}
  ]
}
